Test results reported in ChEMBL document CHEMBL1122866, “3-Phenyl-1-indanamines. Potential antidepressant activity and potent inhibition of dopamine, norepinephrine, and serotonin uptake” (J Med Chem, 1985).

How the values were obtained:
Type in all cases: functional
[1] = target: Norepinephrine transporter (Rattus norvegicus, UniProt Q9WTR4); experiment: Inhibition of noradrenaline uptake in rat synaptosomal fraction
Procedure, shortened: (§1)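 Synaptosomal uptake of DA, NE or 5-HT measured. The IC50 is in nM and is the mean of at least two determinations, each using five test concentrations in triplicate.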

[2] = target: Sodium-dependent dopamine transporter (Rattus norvegicus, UniProt P23977); experiment: Inhibition of dopamine uptake in rat synaptosomal fraction
[3] = target: Sodium-dependent serotonin transporter (Rattus norvegicus, UniProt P31652); experiment: Inhibition of 5-HT uptake in rat synaptosomal fraction; procedure, shortened: as §1
Mus musculus [4] = organism: Mus musculus; experiment: Antagonistic activity against tetrabenazine-induced ptosis in mice.
Procedure, shortened: (§2)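 Mice dosed intraperitoneally; the result is reported as the ED50 in μmol/kg with a range in parentheses. Test compounds are racemates of >95% isomeric purity by TLC.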

Mus musculus [5] = organism: Mus musculus; experiment: Antagonistic activity against tetrabenazine-induced ptosis in mice; procedure, shortened: as §2
Mus musculus [6] = organism: Mus musculus; experiment: Antagonistic activity against 5-HTP induced potentiation in mice; procedure, shortened: as §2

Chain of Sodium-dependent serotonin transporter (P31652 whole entry): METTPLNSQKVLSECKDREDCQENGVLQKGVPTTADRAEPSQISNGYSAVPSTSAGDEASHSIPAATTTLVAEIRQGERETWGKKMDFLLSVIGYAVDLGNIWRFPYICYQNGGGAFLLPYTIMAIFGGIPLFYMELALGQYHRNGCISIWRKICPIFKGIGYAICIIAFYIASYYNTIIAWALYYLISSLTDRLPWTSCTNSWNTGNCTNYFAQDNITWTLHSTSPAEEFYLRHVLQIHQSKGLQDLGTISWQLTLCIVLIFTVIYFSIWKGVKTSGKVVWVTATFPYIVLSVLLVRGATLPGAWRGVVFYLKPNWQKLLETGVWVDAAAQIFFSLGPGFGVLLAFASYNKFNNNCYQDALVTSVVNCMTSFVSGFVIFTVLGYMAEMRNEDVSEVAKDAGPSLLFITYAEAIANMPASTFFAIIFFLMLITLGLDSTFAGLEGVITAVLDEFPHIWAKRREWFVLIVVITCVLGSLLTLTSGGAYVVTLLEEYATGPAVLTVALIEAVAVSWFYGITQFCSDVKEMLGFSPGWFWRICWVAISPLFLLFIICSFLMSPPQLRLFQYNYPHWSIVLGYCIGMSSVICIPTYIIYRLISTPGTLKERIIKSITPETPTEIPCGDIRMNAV
Chain of Sodium-dependent dopamine transporter (P23977 whole entry): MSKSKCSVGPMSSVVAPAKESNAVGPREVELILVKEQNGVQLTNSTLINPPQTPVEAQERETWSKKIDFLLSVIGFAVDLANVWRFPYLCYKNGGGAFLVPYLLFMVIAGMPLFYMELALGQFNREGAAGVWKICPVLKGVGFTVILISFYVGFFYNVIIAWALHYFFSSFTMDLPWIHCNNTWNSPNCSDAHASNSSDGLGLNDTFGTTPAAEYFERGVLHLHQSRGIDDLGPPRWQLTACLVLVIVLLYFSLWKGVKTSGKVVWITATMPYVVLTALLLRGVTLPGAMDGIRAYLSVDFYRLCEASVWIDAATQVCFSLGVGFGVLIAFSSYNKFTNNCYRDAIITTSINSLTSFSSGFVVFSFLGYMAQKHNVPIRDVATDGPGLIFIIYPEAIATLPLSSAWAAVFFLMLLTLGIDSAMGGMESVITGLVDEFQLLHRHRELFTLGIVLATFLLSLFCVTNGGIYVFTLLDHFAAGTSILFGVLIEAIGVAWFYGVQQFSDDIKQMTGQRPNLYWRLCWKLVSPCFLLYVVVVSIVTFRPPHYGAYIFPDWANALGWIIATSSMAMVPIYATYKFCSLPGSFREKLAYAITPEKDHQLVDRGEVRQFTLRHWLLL
Chain of Norepinephrine transporter (Q9WTR4 whole entry): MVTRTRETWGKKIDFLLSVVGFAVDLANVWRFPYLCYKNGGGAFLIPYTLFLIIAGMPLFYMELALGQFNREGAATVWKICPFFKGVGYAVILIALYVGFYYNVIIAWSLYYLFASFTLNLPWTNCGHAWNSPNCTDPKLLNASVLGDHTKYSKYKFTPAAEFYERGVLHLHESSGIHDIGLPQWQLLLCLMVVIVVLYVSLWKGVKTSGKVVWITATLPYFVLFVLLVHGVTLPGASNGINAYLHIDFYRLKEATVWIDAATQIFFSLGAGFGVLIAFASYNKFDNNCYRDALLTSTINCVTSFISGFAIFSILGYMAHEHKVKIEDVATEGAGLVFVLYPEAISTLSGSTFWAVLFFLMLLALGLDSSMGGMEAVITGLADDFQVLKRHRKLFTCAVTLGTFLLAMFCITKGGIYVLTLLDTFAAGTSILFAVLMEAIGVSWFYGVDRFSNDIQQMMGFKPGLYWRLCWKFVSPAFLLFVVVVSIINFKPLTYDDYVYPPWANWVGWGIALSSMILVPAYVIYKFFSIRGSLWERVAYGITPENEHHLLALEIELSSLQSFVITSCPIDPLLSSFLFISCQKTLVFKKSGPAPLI

SMILES	IC50 [1]	IC50 [2]	IC50 [3]	ED50 (Mus musculus [4]; Mus musculus, read-out: ED50)	ED50 (Mus musculus [5])	ED50 (Mus musculus [4])	ED50 (Mus musculus [6])	ED50 (Mus musculus [5]; Mus musculus, read-out: ED50)
CN(C)C1CC(c2ccc(Cl)c(Cl)c2)c2ccccc21 (centres undefined)	24 nM	28 nM	0.64 nM					
CN(C)C1CC(c2ccc(Cl)c(Cl)c2)c2ccc(F)cc21 (stereo in doubt; 51)	21 nM	12 nM	1.1 nM	> 111 µmol/kg				
CN(C)C1CC(c2ccc(F)cc2)c2ccc(C(F)(F)F)cc21 (stereo in doubt; 57)	85 nM	240 nM	43 nM	116 µmol/kg				
CN1CCN(C2CC(c3ccc(Cl)c(Cl)c3)c3ccccc32)CC1 (single isomer, unassigned; (-))		10 nM			26 µM/kg			
CN(C)C1CC(c2cccc(Cl)c2)c2ccccc21.Cl (stereo in doubt; 40)	15 nM	71 nM	36 nM			10 µmol/kg		
CNC1CC(c2ccc(Cl)c(C(F)(F)F)c2)c2ccccc21 (centres undefined)	25 nM	3500 nM	4.2 nM	> 110 µmol/kg			55 µmol/kg	
CN(C)C1CC(c2ccccc2)c2ccccc21.Cl (stereo in doubt; 31)	130 nM	600 nM	150 nM			17 µmol/kg		
CNC1CC(c2ccc(Cl)cc2)c2ccccc21.Cl (centres undefined)	24 nM	120 nM	0.65 nM			376 µmol/kg		
CNC1CC(c2ccc(Cl)c(Cl)c2)c2ccc(F)cc21.Cl (stereo in doubt; 50)	0.71 nM	0.12 nM	2.3 nM			33 µmol/kg		
CNC1CC(c2ccc(Cl)cc2)c2ccccc21 (centres undefined)	0.51 nM	5.6 nM	4 nM			>155 µmol/kg		
CNC1CC(c2ccc(Br)cc2)c2ccccc21 (stereo in doubt; 36)	0.3 nM	2.5 nM	0.28 nM	47 µmol/kg				
CN(C)C1CC(c2ccc(Br)cc2)c2ccccc21 (stereo in doubt; 37)	28 nM	54 nM	0.04 nM			9.8 µmol/kg		
CN(C)C1CC(c2ccc(Cl)cc2Cl)c2ccccc21.Cl (stereo in doubt; 49)	90 nM	2000 nM	0.58 nM			23 µmol/kg		
CCCN(CCC)C1CC(c2ccc(Cl)c(Cl)c2)c2ccccc21.Cl (stereo in doubt; 89)	73 nM	150 nM	720 nM			25 µmol/kg		
CNCCCC1(c2ccccc2)SC(C)(C)c2ccccc21 (centres undefined)	0.79 nM	9300 nM	850 nM	2.3 µmol/kg			> 115 µmol/kg	
CN(C)C1CC(c2ccc(F)cc2)c2ccc(F)cc21.Cl (centres undefined)	350 nM	620 nM	18 nM			28 µmol/kg		
CN(C)C1CC(c2ccc(F)cc2)c2ccccc21.Cl (stereo in doubt; 33)	100 nM	320 nM	33 nM			7.8 µmol/kg		
CNC1CC(c2cccc(Cl)c2)c2ccccc21.Cl (stereo in doubt; 66)	19 nM	220 nM	6.8 nM			119 µmol/kg		
CN(C)C1CC(c2ccc(F)c(F)c2)c2ccccc21 (centres undefined) [listing 1 of 2 here]	29 nM	180 nM	1.3 nM			13 µmol/kg		
CN(C)C1CC(c2ccc(Br)cc2)c2ccccc21 (stereo in doubt; 65)	4.3 nM	83 nM	0.14 nM			2.3 µmol/kg		
Clc1ccc(C2CC(N3CCCC3)c3ccccc32)cc1Cl (stereo in doubt; 98)	27 nM	32 nM	3.1 nM					
CN(C)C1CC(c2cccc(Cl)c2)c2ccccc21.Cl (stereo in doubt; 67)	0.77 nM	54 nM	2.6 nM			85 µmol/kg		

SMILES	IC50 [1]	IC50 [2]	IC50 [3]	ED50 (Mus musculus [4]; Mus musculus, read-out: ED50)	ED50 (Mus musculus [5])	ED50 (Mus musculus [4])	ED50 (Mus musculus [6])	ED50 (Mus musculus [5]; Mus musculus, read-out: ED50)
CNC1CC(c2ccc(Cl)c(Cl)c2)c2ccc(F)cc21.Cl (stereo in doubt; 76)	14 nM	5 nM	0.75 nM			15 µmol/kg		
CNC1CC(c2ccc(F)c(F)c2)c2ccccc21.Cl (stereo in doubt; 41)	1.6 nM	21 nM	49 nM			58 µmol/kg		
CNC1CC(c2ccc(C(F)(F)F)cc2)c2ccccc21 (centres undefined)	67 nM	160 nM	4.7 nM	58 µmol/kg			45 µmol/kg	
CN(C)C1CC(c2ccc(F)c(F)c2)c2ccccc21 (centres undefined) [listing 2 of 2 here]	62 nM	250 nM	20 nM	7.1 µmol/kg				
CNC1CC(c2ccccc2)c2ccccc21 (centres undefined)	320 nM	1400 nM	210 nM	> 154 µmol/kg			211 µmol/kg	
CCCNC1CC(c2ccc(Cl)c(Cl)c2)c2ccccc21.Cl (stereo in doubt; 87)	0.66 nM	6.6 nM	150 nM			68 µmol/kg		
CN(C)C1CC(c2ccc(F)cc2)c2ccccc21.Cl (stereo in doubt; 61)	24 nM		6.2 nM			24 µmol/kg		
CNC1CC(c2ccc(F)cc2)c2ccccc21.Cl (stereo in doubt; 32)	2.9 nM		76 nM			19 µmol/kg		
CN(C)C1CC(c2ccc(Cl)c(Cl)c2)c2ccc(F)cc21 (stereo in doubt; 77)	3.7 nM	31 nM	2.5 nM					
CCNC1CC(c2ccc(Cl)c(Cl)c2)c2ccccc21.Cl (stereo in doubt; 83)	0.32 nM	1.5 nM	2.3 nM					
Clc1ccc(C2CC(N3CCCCC3)c3ccccc32)cc1Cl (stereo in doubt; 100)	79 nM	79 nM	420 nM	> 104 µmol/kg				
CNC1CC(c2cccc(Cl)c2)c2ccccc21.Cl (stereo in doubt; 39)	0.12 nM	14 nM	41 nM			45 µmol/kg		
CNC1CC(c2ccc(Br)cc2)c2ccccc21.Cl (stereo in doubt; 64)	8.8 nM	67 nM	0.16 nM			29 µmol/kg		
CNC1CC(c2ccc(F)cc2)c2ccccc21.Cl (stereo in doubt; 60)	120 nM		21 nM			79 µmol/kg		
CN(C)C1CC(c2ccc(Cl)cc2)c2ccccc21 (stereo in doubt; 63)	4.4 nM	190 nM	0.34 nM	43 µmol/kg				
CCN(CC)C1CC(c2ccc(Cl)c(Cl)c2)c2ccccc21.Cl (stereo in doubt; 85)	0.56 nM	2.1 nM	2.8 nM			52 µmol/kg		
CNC1CC(c2ccc(F)c(F)c2)c2ccccc21.Cl (stereo in doubt; 68)	33 nM	150 nM	4.6 nM			23 µmol/kg		
CNC1CC(c2ccc(Cl)cc2Cl)c2ccccc21.Cl (stereo in doubt; 48)	15 nM	510 nM	0.91 nM			19 µmol/kg		
CN(C)C1CC(c2ccc(Cl)cc2)c2ccccc21 (stereo in doubt; 35)	23 nM	140 nM	0.64 nM			56 µmol/kg		
CNC1CC(c2ccc(Cl)cc2Cl)c2ccccc21.Cl (stereo in doubt; 74)	6.1 nM	100 nM	21 nM			98 µmol/kg		
CN(C)CCCC1(c2ccc(F)cc2)OCc2cc(C#N)ccc21 (centres undefined) [CITALOPRAM]								51 µmol/kg
